In ChEMBL document CHEMBL2401625, “Synthesis and evaluation of pharmacological properties of some new xanthone derivatives with piperazine moiety” (Bioorg Med Chem Lett, 2013):
The source made the active and inactive calls. No cut-off for these calls is given here.

Key:
[1] = system: Mus musculus; assay: Anticonvulsant activity in CF1 mouse assessed as protection against maximal electroshock-induced seizures at 30 mg/kg, ip after 0.5 hrs; format: functional, organism-based; set-up: dose 30 mg/kg
Outline: (§1)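 Mice given compound i.p. at 30, 100 or 300 mg/kg and tested 0.5 or 4 h after dosing. Seizures were induced by maximal electroshock (MES) or subcutaneous metrazole (ScMet). Prevention of seizures counts as protection. Result is recorded as number of animals protected over number tested.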

[2] = target: T1, Adrenergic receptor alpha-1 (Rattus norvegicus, UniProt P15823+P23944+P43140); assay: Displacement of [3H]prazosin from alpha1-adrenergic receptor in rat cerebral cortex after 30 mins by scintillation counting; format: tissue-based
T1 sequence (P15823 whole entry): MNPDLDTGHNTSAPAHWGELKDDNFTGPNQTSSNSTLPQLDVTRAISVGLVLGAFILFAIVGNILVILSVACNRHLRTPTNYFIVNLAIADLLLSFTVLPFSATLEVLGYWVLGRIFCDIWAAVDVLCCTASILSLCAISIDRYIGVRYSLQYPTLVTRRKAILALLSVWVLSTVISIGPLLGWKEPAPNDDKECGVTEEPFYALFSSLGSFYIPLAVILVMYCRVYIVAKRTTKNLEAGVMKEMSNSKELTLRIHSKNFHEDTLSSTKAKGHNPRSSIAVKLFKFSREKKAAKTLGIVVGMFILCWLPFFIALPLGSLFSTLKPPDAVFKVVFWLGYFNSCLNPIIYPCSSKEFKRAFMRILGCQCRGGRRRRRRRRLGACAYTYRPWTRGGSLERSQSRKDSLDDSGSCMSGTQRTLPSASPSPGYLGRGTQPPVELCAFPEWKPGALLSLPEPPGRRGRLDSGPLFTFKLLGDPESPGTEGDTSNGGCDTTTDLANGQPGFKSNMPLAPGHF
T1 sequence (P23944 whole entry): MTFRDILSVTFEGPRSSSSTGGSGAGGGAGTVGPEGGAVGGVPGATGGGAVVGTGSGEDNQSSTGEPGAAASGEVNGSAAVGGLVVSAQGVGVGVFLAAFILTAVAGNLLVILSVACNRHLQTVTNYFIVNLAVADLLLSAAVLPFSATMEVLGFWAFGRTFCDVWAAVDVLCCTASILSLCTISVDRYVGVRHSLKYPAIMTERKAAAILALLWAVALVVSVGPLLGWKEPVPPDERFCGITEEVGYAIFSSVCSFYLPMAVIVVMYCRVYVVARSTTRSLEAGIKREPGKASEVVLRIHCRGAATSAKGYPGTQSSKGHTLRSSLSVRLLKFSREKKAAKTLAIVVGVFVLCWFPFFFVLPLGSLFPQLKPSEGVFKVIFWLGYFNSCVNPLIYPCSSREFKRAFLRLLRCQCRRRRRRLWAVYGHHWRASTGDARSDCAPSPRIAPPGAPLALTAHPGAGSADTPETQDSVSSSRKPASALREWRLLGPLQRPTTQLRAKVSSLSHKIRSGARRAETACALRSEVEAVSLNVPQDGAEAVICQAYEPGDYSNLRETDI
T1 sequence (P43140 whole entry): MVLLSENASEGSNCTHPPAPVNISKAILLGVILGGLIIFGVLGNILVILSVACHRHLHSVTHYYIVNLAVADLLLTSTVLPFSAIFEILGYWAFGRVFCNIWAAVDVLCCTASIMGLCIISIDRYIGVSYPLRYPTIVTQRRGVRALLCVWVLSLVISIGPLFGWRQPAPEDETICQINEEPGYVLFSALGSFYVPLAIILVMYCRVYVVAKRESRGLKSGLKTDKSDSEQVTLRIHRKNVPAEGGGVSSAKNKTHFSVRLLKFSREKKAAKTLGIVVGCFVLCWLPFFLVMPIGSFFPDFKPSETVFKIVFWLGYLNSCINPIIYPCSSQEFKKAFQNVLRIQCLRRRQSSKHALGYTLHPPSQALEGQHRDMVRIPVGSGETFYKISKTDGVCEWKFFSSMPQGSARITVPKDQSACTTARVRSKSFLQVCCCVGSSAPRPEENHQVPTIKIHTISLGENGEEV
Outline: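 Radioligand binding on rat brain tissue membranes, run in 96-well format. [3H]prazosin was used for α1 (n = 2) and [3H]CGP-12177 for β1 (n = 2). Ki was calculated by the Cheng–Prusoff equation.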

[3] = target: 5-hydroxytryptamine receptor 7 (Homo sapiens, UniProt P34969); assay: Displacement of [3H]5-CT from human 5HT7b receptor expressed in HEK293 cells after 1 hr; format: cell-based
[4] = target: T2, 5-hydroxytryptamine receptor 1A (Homo sapiens, UniProt P08908); assay: Displacement of [3H]8-OH-DPAT from human 5HT1A receptor expressed in HEK293 cells after 1 hr; format: cell-based
T2 sequence (P08908 whole entry): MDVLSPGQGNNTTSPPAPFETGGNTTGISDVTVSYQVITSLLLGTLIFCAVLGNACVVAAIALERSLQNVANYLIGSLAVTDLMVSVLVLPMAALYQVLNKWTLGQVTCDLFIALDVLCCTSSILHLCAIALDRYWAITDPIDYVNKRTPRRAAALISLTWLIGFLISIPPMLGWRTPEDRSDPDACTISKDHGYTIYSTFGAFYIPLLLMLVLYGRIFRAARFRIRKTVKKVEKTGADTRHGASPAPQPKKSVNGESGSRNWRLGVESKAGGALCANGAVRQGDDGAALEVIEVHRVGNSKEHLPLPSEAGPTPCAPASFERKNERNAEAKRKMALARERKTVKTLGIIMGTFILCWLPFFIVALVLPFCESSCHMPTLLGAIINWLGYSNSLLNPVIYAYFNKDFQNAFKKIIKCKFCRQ

[5] = system: Rattus norvegicus; assay: Anticonvulsant activity in Sprague-Dawley rat assessed as protection against maximal electroshock-induced seizures at 30 mg/kg, po after 0.25 hrs; format: functional, organism-based; set-up: dose 30 mg/kg
Outline: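 Rats dosed orally at 30 mg/kg and tested in MES at several time points after dosing. Protection means seizures were prevented. Result is recorded as number of animals protected over number tested.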

[6] = system: Mus musculus; assay: Neurotoxicity in CF1 mouse assessed as minimal motor impairment at 30 mg/kg, ip after 4 hrs by rotorod test; format: toxicity, organism-based; set-up: dose 30 mg/kg, route intraperitoneal; settings: in vivo
Outline: (§2)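 Rotarod neurotoxicity screen in mice dosed i.p. at 30, 100 or 300 mg/kg, read 0.5 or 4 h after dosing. The animal must stay on a rod rotating at 6 rpm without falling, measured 3 times within 1 min. A fall counts as minimal motor impairment. Result is recorded as impaired animals over animals used.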

[7] = system: Mus musculus; assay: Neurotoxicity in CF1 mouse assessed as minimal motor impairment at 100 mg/kg, ip after 4 hrs by rotorod test; format: toxicity, organism-based; set-up: dose 100 mg/kg, route intraperitoneal; settings: in vivo; outline: as §2
[8] = system: Mus musculus; assay: Neurotoxicity in CF1 mouse assessed as minimal motor impairment at 30 mg/kg, ip after 0.5 hrs by rotorod test; format: toxicity, organism-based; set-up: dose 30 mg/kg, route intraperitoneal; settings: in vivo; outline: as §2
[9] = system: Mus musculus; assay: Anticonvulsant activity in CF1 mouse assessed as protection against subcutaneous metrazole-induced seizures at 100 mg/kg, ip after 4 hrs; format: functional, organism-based; set-up: dose 100 mg/kg; outline: as §1
[10] = system: Mus musculus; assay: Anticonvulsant activity in CF1 mouse assessed as protection against subcutaneous metrazole-induced seizures at 30 mg/kg, ip after 4 hrs; format: functional, organism-based; set-up: dose 30 mg/kg; outline: as §1
[11] = system: Mus musculus; assay: Anticonvulsant activity in CF1 mouse assessed as protection against maximal electroshock-induced seizures at 30 mg/kg, ip after 4 hrs; format: functional, organism-based; set-up: dose 30 mg/kg; outline: as §1
[12] = system: Rattus norvegicus; assay: Neurotoxicity in Sprague-Dawley rat assessed as minimal motor impairment at 30 mg/kg, po after 4 hrs by rotorod test; settings: in vivo

5-hydroxytryptamine receptor 7, sequence (P34969 whole entry): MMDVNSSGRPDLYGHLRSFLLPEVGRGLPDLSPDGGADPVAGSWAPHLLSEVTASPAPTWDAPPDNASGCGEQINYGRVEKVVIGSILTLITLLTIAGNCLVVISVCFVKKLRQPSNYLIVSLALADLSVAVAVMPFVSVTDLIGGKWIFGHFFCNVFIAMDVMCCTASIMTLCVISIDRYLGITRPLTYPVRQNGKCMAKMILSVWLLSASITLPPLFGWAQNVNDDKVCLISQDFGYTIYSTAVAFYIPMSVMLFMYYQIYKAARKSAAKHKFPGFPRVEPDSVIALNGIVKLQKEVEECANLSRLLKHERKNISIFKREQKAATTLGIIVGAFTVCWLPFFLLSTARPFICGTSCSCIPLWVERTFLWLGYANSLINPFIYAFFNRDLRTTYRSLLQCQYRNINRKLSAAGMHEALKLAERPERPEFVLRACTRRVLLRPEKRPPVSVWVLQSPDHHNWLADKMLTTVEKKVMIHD

Ki [2]: 3.93 µM
Ki [3]: 17.4 µM
Ki [4]: 4.5 µM
Compound: Cl.Cl.Cl.O=c1c2ccc(Cl)cc2oc2c(CN3CCN(CCO)CC3)cccc12
Activity [1]: inactive
Activity [5]: inactive
Activity [6]: Non-toxic
Activity [7]: Non-toxic
Activity [8]: Non-toxic
Activity [9]: inactive
Activity [10]: inactive
Activity [11]: inactive
Activity [12]: Non-toxic
